Results as given in ChEMBL document CHEMBL1152458, “Voriconazole inhibits melanization in Cryptococcus neoformans” (2007).
In brackets after ≈: the same amount, converted by molar mass. Activity calls are given as the source filed them.

What was measured:
Cryptococcus neoformans [1] = experiment: Inhibition of melanin formation in Cryptococcus neoformans ATCC 24067 at =<0.5 times MIC after 10 days by plating assay; format: functional, organism-based
In short: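 Strain 24067 yeast grown on minimal-medium agar plates containing 1 mM L-dopa, with or without drug, 10 days at 30°C. Read-out was visual dark pigmentation of colonies and of surrounding agar from secreted laccase. Plates run in triplicate, experiment performed twice.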

Cryptococcus neoformans [2] = experiment: Antifungal activity against Cryptococcus neoformans ATCC 24067 after 72 hrs by NCCLS M27A method; format: functional; details: ATCC 24067, 72 h
Cryptococcus neoformans [3] = experiment: Inhibition of melanin formation in Cryptococcus neoformans ATCC 24067 at 0.25 times MIC coincubated with L-dopa for 7 days by dry-weight measurement; format: functional; set-up: scale not given: the % may be the effect or the level left
In short: (§1)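 5 x 10^4 yeasts grown in 50 ml minimal medium + 1 mM L-dopa ± drug (0.25 or 0.5 MIC) at 30°C, 150 rpm, for 7 days. Melanin "ghosts" were isolated by cell-wall lysing enzymes (10 mg/ml, overnight 30°C), proteinase K (1 mg/ml, SDS buffer pH 7.8, 37°C overnight) and boiling 6 M HCl for 1 h. They were then lyophilized and weighed.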

Cryptococcus neoformans [4] = experiment: Reduction in LAC1 gene expression in Cryptococcus neoformans ATCC 24067 at 0.25 to 0.5 times MIC after 7 days by qRT-PCR relative to control; format: functional
In short: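 Cells grown 7 days at 30°C on foil-covered minimal-medium agar + 1 mM L-dopa ± drug (0.25 or 0.5 MIC). Total RNA was DNase-treated and reverse transcribed, then LAC1 was measured by real-time PCR (40 cycles, 55°C annealing) with melting curve. Expression was normalized to ACT1 using the threshold-cycle method.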

Cryptococcus neoformans [5] = experiment: Inhibition of melanin formation in Cryptococcus neoformans ATCC 24067 at 0.5 times MIC coincubated with L-dopa for 7 days by dry-weight measurement; format: functional; set-up: scale not given: the % may be the effect or the level left; in short: as §1
Cryptococcus neoformans [6] = experiment: Increase in phagocytosis of Cryptococcus neoformans ATCC 24067 by mouse J774.16 cells at 0.25 to 0.5 times MIC; format: functional, organism-based
In short: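 Yeasts (5 x 10^4 in 25 ml minimal medium + 1 mM L-dopa, 0.25 or 0.5 MIC drug, 30°C, 150 rpm) sampled on days 3, 5 and 7. They were PBS-washed and added 1:1 to J774.16 macrophages with 10 µg/ml mAb 18B7 for 2 h at 37°C. Monolayers were washed, methanol-fixed and Giemsa-stained. Index is internalized yeasts per macrophage, from 3 wells × 3 fields (~100 macrophages each) at x400.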

Cryptococcus neoformans [7] = experiment: Antifungal activity against Cryptococcus neoformans ATCC 24067 assessed as effect on growth rate at 0.25 to 0.5 times MIC; format: functional, organism-based
In short: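 C. neoformans 24067 grown at 30°C in minimal medium with L-dopa, with drug at several sub-MIC levels up to 0.5 MIC. Inoculum was 5 x 10^4 cells in 50 ml per concentration, with growth followed over time.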

Cryptococcus neoformans [8] = experiment: Inhibition of intact recombinant Cryptococcus neoformans ATCC 24067 laccase-mediated ABTS oxidation at 0.5 times MIC after 2 hrs
In short: (§2)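 Yeasts grown 72 h at 30°C in asparagine medium with glucose, then 36 h without glucose. Intact cells were used at 1 x 10^8/ml in PBS ± voriconazole. Alternatively, bead-beaten cytoplasmic extracts in 0.1 M Na2HPO4 with protease inhibitor were used. ABTS 1 mM final, 30°C for 2 h; cells removed and A420 read against a no-ABTS baseline. Rhus laccase (1 U/ml) served as positive control. Run twice.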

[9] = test system: Toxicodendron vernicifluum; experiment: Inhibition of recombinant Rhus vernificera laccase-mediated ABTS oxidation measured as inhibition activity with respect to decrease in enzyme concentration from 1 to 0.001 U/mL at 1 ug/ml
In short: (§3)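 Commercial Rhus vernificera laccase incubated with voriconazole, varying concentrations of either enzyme or drug, in PBS. ABTS 1 mM final, 30°C for 2 h, with absorbance read at 420 nm.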

[10] = test system: Toxicodendron vernicifluum; experiment: Inhibition of Rhus vernificera recombinant laccase-mediated ABTS oxidation; in short: as §3
[11] = test system: Toxicodendron vernicifluum; experiment: Inhibition of cytoplasmic extract of recombinant Rhus vernificera laccase-mediated ABTS oxidation at 0.5 times MIC after 2 hrs; in short: as §2

SMILES | MIC (Cryptococcus neoformans [2]) | Activity (Cryptococcus neoformans [3]) | Activity (Cryptococcus neoformans [4]) | Activity (Cryptococcus neoformans [5]) | other results
C[C@@H]1[C@H](O)[C@@H](C)/C=C/C=C/C=C/C=C/C=C/C=C/C=C/[C@H](O[C@@H]2O[C@H](C)[C@@H](O)[C@H](N)[C@@H]2O)C[C@@H]2O[C@](O)(C[C@@H](O)C[C@@H](O)[C@H](O)CC[C@@H](O)C[C@@H](O)CC(=O)O[C@H]1C)C[C@H](O)[C@H]2C(=O)O [AMPHOTERICIN B] | 0.125 µg/mL (≈ 0.135 µM) |  |  |  | Activity (Cryptococcus neoformans [1]): inactive
CC[C@H](C)C[C@H](C)CCCCCCCCC(=O)N[C@H]1C[C@@H](O)[C@@H](NCCN)NC(=O)[C@@H]2[C@@H](O)CCN2C(=O)[C@H]([C@H](O)CCN)NC(=O)[C@H]([C@H](O)[C@@H](O)c2ccc(O)cc2)NC(=O)[C@@H]2C[C@@H](O)CN2C(=O)[C@H]([C@@H](C)O)NC1=O [CASPOFUNGIN] | 8 µg/mL (≈ 7.32 µM) |  |  |  | 
OC(Cn1cncn1)(Cn1cncn1)c1ccc(F)cc1F [FLUCONAZOLE] | 1 µg/mL (≈ 3.27 µM) | 2.7% | inactive | 17.3% | 
CCC(C)n1ncn(-c2ccc(N3CCN(c4ccc(OCC5COC(Cn6cncn6)(c6ccc(Cl)cc6Cl)O5)cc4)CC3)cc2)c1=O (stereo not drawn) [ITRACONAZOLE] | < 0.625 µg/mL |  |  |  | 
C[C@@H](c1ncncc1F)[C@](O)(Cn1cncn1)c1ccc(F)cc1F [VORICONAZOLE] | 0.015 µg/mL (≈ 0.0429 µM) | 82.1% | 40% | 94.5% | Activity (Cryptococcus neoformans [6]): Active; Activity (Cryptococcus neoformans [7]): inactive; Activity (Cryptococcus neoformans [8]): Active; Activity [9]: Active; Activity [10]: Dose-dependent effect; Activity [11]: Active
